MITF act: MITF TRPM1 promoter activation in melanoma cells. SK-MEL-5 TRPM1-promoter luciferase, 24 h; % of positive control, neutral wells = 0. activation, % at 12.5 µM. 0.75% of 300,000 active. AID 588334;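 active = mean activation of at least 80% with every replicate also reaching 80%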
Xi reactivation: reactivates the inactive X chromosome in mouse fibroblasts. XiGFP mouse fibroblasts, % GFP-positive cells imaging, 3 d; cells co-treated with 5-aza-dC sensitizer; scaled so ellipticine positive control = 100%. 0.055% of 360,000 active. activation, % at 7.58 µM;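 active = mean normalized replicate activation at least 10% and every replicate at or above 10%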
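System: 68-5-11 XiGFP fibroblast line | Buffer or medium: DMEM containing 5-aza-dC | Compound: Single point | Times: Compounds 3 days, fix/stain 15 min at room temperature | Benchmarks: Positive control ellipticine, 6 µM final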
Casp6 inh: caspase-6 (human) enzyme inhibition | 0.53% of 350,000 active | AID 686996 | P55212 | purified caspase-6, Z-VEID-R110 cleavage fluorescence | inhibition, % at 12.5 µM;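 active = mean inhibition across replicates at least about 35%, with every replicate also reaching that limit, limit read from the data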
Wnt act: Wnt/beta-catenin pathway activation | 1.2% of 300,000 active | Wnt/beta-catenin reporter cell assay, activator, plate reader | activation, % at 9.35 µM; in the data active = activation above about 30%, passing the limit was not always enough
NSD2 inh: inhibitors of human histone methyltransferase NSD2; O96028; NSD2 peptide methylation, AlphaScreen, 120 min; inhibition, % at 12.5 µM; 0.54% of 310,000 active; AID 743445; in the data active = inhibition above about 50%
Target sequence (O96028 whole entry, looked up): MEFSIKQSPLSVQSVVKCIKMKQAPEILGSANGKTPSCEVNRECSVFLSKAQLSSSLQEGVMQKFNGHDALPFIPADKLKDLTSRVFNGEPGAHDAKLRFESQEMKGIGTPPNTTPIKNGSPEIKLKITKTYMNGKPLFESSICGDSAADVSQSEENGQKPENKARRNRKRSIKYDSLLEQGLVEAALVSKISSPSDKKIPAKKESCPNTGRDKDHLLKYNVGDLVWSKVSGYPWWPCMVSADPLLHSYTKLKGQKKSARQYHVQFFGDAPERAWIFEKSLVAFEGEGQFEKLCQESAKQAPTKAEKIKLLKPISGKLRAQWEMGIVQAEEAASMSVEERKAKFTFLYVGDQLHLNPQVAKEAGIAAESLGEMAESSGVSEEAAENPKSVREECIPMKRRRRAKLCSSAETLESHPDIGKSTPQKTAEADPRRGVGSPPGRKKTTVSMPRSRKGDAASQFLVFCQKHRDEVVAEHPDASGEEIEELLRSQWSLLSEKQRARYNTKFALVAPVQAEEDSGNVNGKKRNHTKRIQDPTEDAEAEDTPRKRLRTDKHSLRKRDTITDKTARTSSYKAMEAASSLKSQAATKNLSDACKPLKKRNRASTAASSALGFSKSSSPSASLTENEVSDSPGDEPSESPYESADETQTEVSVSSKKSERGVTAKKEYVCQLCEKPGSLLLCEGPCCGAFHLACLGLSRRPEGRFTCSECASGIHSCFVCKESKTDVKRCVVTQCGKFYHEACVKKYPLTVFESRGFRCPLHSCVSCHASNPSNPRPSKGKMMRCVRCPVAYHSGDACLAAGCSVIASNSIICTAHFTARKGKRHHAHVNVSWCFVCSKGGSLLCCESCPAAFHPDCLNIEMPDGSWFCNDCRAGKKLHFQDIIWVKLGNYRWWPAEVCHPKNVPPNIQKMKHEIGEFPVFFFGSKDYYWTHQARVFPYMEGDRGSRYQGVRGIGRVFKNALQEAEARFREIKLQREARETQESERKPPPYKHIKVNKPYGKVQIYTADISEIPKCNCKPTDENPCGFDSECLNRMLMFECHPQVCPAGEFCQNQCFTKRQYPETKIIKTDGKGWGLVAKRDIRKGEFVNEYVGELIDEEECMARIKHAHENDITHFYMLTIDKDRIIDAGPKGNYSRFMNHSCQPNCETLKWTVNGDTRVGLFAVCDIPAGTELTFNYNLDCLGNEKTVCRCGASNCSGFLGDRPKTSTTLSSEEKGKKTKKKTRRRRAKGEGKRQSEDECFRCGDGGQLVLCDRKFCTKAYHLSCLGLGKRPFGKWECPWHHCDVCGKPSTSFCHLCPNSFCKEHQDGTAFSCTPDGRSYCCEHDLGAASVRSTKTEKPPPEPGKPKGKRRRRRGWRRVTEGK
esBAF inh: inhibitors of esBAF chromatin remodeling in mouse ES cells | Bmi1-luciferase knock-in reporter, 24 h; 100% = twice the neutral-well signal | 2% of 350,000 active | reporter increase, % at 12.5 µM; in the data active = activation above about 40%;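 also: a rise in the Bmi1 reporter signal indicates esBAF inhibition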
CASP1 counter: blocks human caspase-1 in a selectivity counter-screen; 100 tested, under 10 active; purified caspase-1, Z-YVAD-R110 cleavage fluorescence; shares compounds with Casp6 inh; activity change, negative = inhibition, % at 35 µM;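 active = compounds lowering fluorescence whose fitted half-maximal concentration is no more than twice their top tested dose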
AlphaScreen art: AlphaScreen assay artifact in NSD2 counter-screen | shares compounds with NSD2 inh | AlphaScreen artifact counterscreen, preloaded methylated H4 peptide | AC35, µM (highest dose often 10 µM) | 9.4% of 1,500 active | AID 1053174; call rule not given here
Each line names hits and unclear results; the compound was inactive in the other large screens (follow-up assays come after a bar, where shown). Sampled rows, rich in hits. Any-hit rate of the full collection: about 3%.

CCN(CC)CCCNC(=O)c1cc(-c2ccc3c(c2)OCO3)on1	none
Cc1noc(C)c1S(=O)(=O)N(C)C[C@H]1OCCCC[C@H](C)Oc2ccc(NS(=O)(=O)c3ccccc3)cc2C(=O)N([C@H](C)CO)C[C@H]1C	none (no result: MITF act, Wnt act, NSD2 inh, esBAF inh)
CN(CC(=O)Nc1c(Cl)cccc1Cl)C(=O)c1cccc(-n2cccc2)c1	Casp6 inh 42 | CASP1 counter inactive
O=S(=O)(Cc1ccccc1)N1CC2(C1)[C@@H](c1ccccc1)[C@H](CO)N2CC1CC1	none (no result: MITF act, Casp6 inh, Wnt act, NSD2 inh, esBAF inh)
COc1cc(C)c2sc3ccccc3c(=O)c2c1NCCN(C)C	NSD2 inh 161.3 (no result: MITF act) | AlphaScreen art 3.25µM
COc1ccc(OC)c(Nc2cc3ccccc3c(=O)[nH]2)c1	Casp6 inh 99 (no result: NSD2 inh) | CASP1 counter inactive
CCOC(=O)[C@H](Cc1c[nH]c2ccccc12)NC(=O)CN=[N+]=[N-]	Casp6 inh 38 (no result: MITF act, Xi reactivation, Wnt act, NSD2 inh, esBAF inh) | CASP1 counter inactive
Cc1ccc(C)c(NC(=O)CN(C)C(=O)c2cccc(-n3cccc3)c2)c1	Casp6 inh 59 | CASP1 counter inactive
CN1C(c2ccc(F)cc2)=CS/C1=C(/C#N)c1nnc(N2CCOCC2)n1-c1ccccc1	none (no result: esBAF inh)
CCN1[C@@H]2Cn3c(ccc(C4=CCCCC4)c3=O)[C@H]1[C@@H](C(=O)NC1Cc3ccccc3C1)[C@@H]2CO	none (no result: MITF act, Wnt act, NSD2 inh, esBAF inh)
C=CCn1c(SCC(=O)c2ccc(O)c(O)c2)nnc1-c1cccc(C)c1	none (no result: NSD2 inh)
O=C(Nc1cccc(NC(=O)c2ccc(Cl)cc2)n1)c1ccc(Cl)cc1	none
COc1ccc2c(c1)c1nc3ccccc3nc1n2CCn1c(=O)oc2ccccc21	NSD2 inh 58 (no result: Xi reactivation, Casp6 inh) | AlphaScreen art inactive
O=C1CN(C(=O)COC(=O)c2ccc([N+](=O)[O-])s2)c2ccccc2N1	NSD2 inh 60 (no result: Xi reactivation, Casp6 inh, Wnt act, esBAF inh) | CASP1 counter inactive | AlphaScreen art inactive
CC(C)NC(=O)N(C)C[C@H]1Oc2c(cccc2N(C)C)C(=O)N(C)C[C@@H]1C	none (no result: MITF act, Casp6 inh, Wnt act, NSD2 inh, esBAF inh)
Nc1ccc(Nc2ccccc2)c(S(=O)(=O)O)c1	Casp6 inh 86, NSD2 inh 94 | CASP1 counter inactive
CS(=O)(=O)N1[C@@H]2Cn3c(ccc(C4=CCCCC4)c3=O)[C@H]1[C@@H](C(=O)N1CCCCC1)[C@@H]2CO	none (no result: MITF act, Wnt act, NSD2 inh)
O=C(/C=C/c1ccc(Cl)cc1)Nc1ccc(N2CCCCC2)cc1	none (no result: Xi reactivation, Casp6 inh)
O=C(CCO)c1ccc(O)cc1	Casp6 inh 75 (no result: Xi reactivation, NSD2 inh) | CASP1 counter inactive
O=C1Cc2ccccc2C(=O)N1	Casp6 inh 99 (no result: MITF act, NSD2 inh, esBAF inh) | CASP1 counter inactive
Cc1c(O)ccc(C(=O)CN2CCN(c3ccccc3F)CC2)c1O	none (no result: Xi reactivation, Casp6 inh, Wnt act)
CCCCNC(=O)c1nc(C2CCNCC2)oc1-c1cccc(C(F)(F)F)c1	Casp6 inh 92 (no result: MITF act, NSD2 inh, esBAF inh) | CASP1 counter inactive
CCN(CC)CCNC(=O)c1c(C)[nH]c(/C=C2\C(=O)Nc3ccc(F)cc32)c1C	NSD2 inh 50.5 (no result: MITF act, Xi reactivation, Casp6 inh, Wnt act, esBAF inh) | AlphaScreen art inactive
CC(C)NC(=O)Nc1ccc2c(c1)CC(=O)N([C@@H](C)CO)C[C@@H](C)[C@H](CN(C)C(=O)Nc1ccccc1)O2	none (no result: MITF act, Wnt act, NSD2 inh)
Nc1cc(S(=O)(=O)O)cc([N+](=O)[O-])c1O	Casp6 inh 59, NSD2 inh 87 (no result: esBAF inh) | CASP1 counter inactive | AlphaScreen art inactive
Cc1[nH]nc(S(=O)CC(=O)O)c1[N+](=O)[O-] (configuration not stated)	Casp6 inh 41 (no result: esBAF inh) | CASP1 counter inactive
S=C(Nc1ccc(Cl)cc1)Nc1cccc2cnccc12	none (no result: esBAF inh)
O=c1oc2ccccc2c2oc3cc(O)c(O)cc3c12	Casp6 inh 44 (no result: NSD2 inh) | CASP1 counter inactive
CCCSC1=N/C(=C\c2ccc([N+](=O)[O-])o2)C(=O)S1	Casp6 inh 75 | CASP1 counter inactive
COc1ccccc1C(=O)/C=C/c1ccc(N2CCCCC2)c([N+](=O)[O-])c1	none
CN(CC(=O)Nc1ccccc1Cl)C(=O)COC(=O)c1ccc([N+](=O)[O-])s1	Casp6 inh 99, NSD2 inh 78 | CASP1 counter inactive | AlphaScreen art inactive
COc1ccccc1OCC(=O)Nc1ccc(S(=O)(=O)N2CCN(C)CC2)cc1	none
O=C(O)Cc1ccc(-n2cccc2)cc1	Casp6 inh 70, NSD2 inh 117 | CASP1 counter inactive | AlphaScreen art inactive
COc1ccc(S(=O)(=O)Nc2cc(Sc3ncn[nH]3)c(O)c3ccccc23)cc1	NSD2 inh 165 (no result: MITF act, Xi reactivation, Casp6 inh, Wnt act, esBAF inh) | CASP1 counter inactive
CCOC(=O)CC(=O)c1[nH]c(C)c(C(=O)OCC)c1C	none (no result: esBAF inh)
Cc1cc(C)cc(N=Cc2c(O)c3ccccc3oc2=O)c1	none (no result: esBAF inh)
O=c1c(CO)cc(CO)cc(CO)c1O	Casp6 inh 71 (no result: esBAF inh) | CASP1 counter inactive
CN(C)Cc1cc(O)c(CN(C)C)cc1O	NSD2 inh 86 (no result: MITF act, esBAF inh) | AlphaScreen art inactive
Cc1ccc2oc3nc(C)c(C(=O)O)cc3c(=O)c2c1	none (no result: Xi reactivation, Casp6 inh, Wnt act, esBAF inh)
CCC(=O)Nc1ccc2c(c1)OC[C@H](C)N(CC1CC1)C[C@H](C)[C@@H](OC)CN(C)C2=O	none (no result: MITF act, Wnt act, NSD2 inh, esBAF inh)
O=C(O)C1Nc2c(Cl)cc(Cl)c(Cl)c2C2C=CCC12 (configuration not stated)	Casp6 inh 40 | CASP1 counter inactive
COc1ccc([N+](=O)[O-])cc1NC(=O)CCS(=O)(=O)c1ccc(Br)cc1	none | CASP1 counter inactive
CCOc1ccc2nc3cc(NCc4ccc(OC)cc4)ccc3c(N)c2c1	Casp6 inh 73 (no result: Xi reactivation, Wnt act) | CASP1 counter inactive
O=C(O)CCc1ccc(-c2ccc(Br)cc2)n1CC(=O)O	Casp6 inh 47 (no result: Xi reactivation, NSD2 inh) | CASP1 counter inactive
C[C@H]1CN([C@@H](C)CO)C(=O)c2cc(NC(=O)C3CCCCC3)ccc2O[C@@H]1CN(C)S(=O)(=O)c1cn(C)cn1	none (no result: MITF act, Wnt act, NSD2 inh)
CCC(=O)N1CC2(C1)CN(C(=O)CN1CCOCC1)[C@@H](CO)c1[nH]c3cc(OC)ccc3c12	none (no result: MITF act, Casp6 inh, Wnt act, NSD2 inh, esBAF inh)
Cc1cc(=O)n(CC(=O)O)c2ccccc12	none (no result: esBAF inh)
O=S(=O)(O)c1cc(O)c2cc(Nc3ccccc3)ccc2c1	Casp6 inh 80, NSD2 inh 105 | CASP1 counter inactive | AlphaScreen art 6.4µM
Nc1c(O)cccc1C(=O)O	Casp6 inh 56 (no result: NSD2 inh) | CASP1 counter inactive
CCCCN(C(=O)c1cccc(-n2cccc2)c1)c1c(N)n(Cc2ccccc2)c(=O)[nH]c1=O	Casp6 inh 57 | CASP1 counter inactive
CCOC(=O)c1ccc(N=Cc2nc(-c3ccccc3)oc2OC(C)=O)cc1	none (no result: Xi reactivation, Casp6 inh, Wnt act)

Screening data deposited in PubChem BioAssay by Broad Institute.
